Experimental data published in ChEMBL document CHEMBL1250434, “A novel achiral seco-cyclopropylpyrido[e]indolone (CPyI) analog of CC-1065 and the duocarmycins: synthesis, DNA interactions, in vivo anticancer and anti-parasitic evaluation” (Bioorg Med Chem, 2010).
pIC50: −log10 of the molar value.

Legend:
Trypanosoma brucei = experiment: Antimicrobial activity against procyclic form of Trypanosoma brucei 427 assessed as inhibition of cell proliferation after 72 hrs by alamar blue assay; type: functional, organism-based; conditions: Trypanosoma brucei, 427, 72 h
How it was run: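 T. brucei 427 procyclic forms grown in SDM 79 medium with 0.03 nM to 64 µM compound for 72 h at 26 °C. Proliferation read by Alamar blue reduction after a further 15 h, fluorescence ex 530/em 590 nm.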

L1210 = experiment: Cytotoxicity against mouse L1210 cells after 3 days by MTT assay; type: functional, cell-based; conditions: L1210, 72 h
How it was run: (§1)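 Murine tumour cells under continuous drug exposure for 3 days. Growth inhibition measured by MTT assay. IC50 is the concentration inhibiting growth by 50%.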

Nucleic Acid = experiment: Binding affinity to pUC18 DNA assessed as DNA alkylating activity after 5 hrs by thermal cleavage assay; type: nucleic-acid assay; conditions: Escherichia coli
How it was run: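 PCR probe from the 749–956 region of pUC18. DNA precipitated and lyophilised, then heated at 90 °C for 30 min in sodium citrate buffer (pH 7.2) to cleave at alkylated adenines. Fragments resolved by electrophoresis.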

Plasmodium falciparum = experiment: Antimicrobial activity against Plasmodium falciparum infected in human erythrocytes assessed as growth inhibition; type: functional, organism-based
How it was run: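 P. falciparum grown in human erythrocytes at 3–5% hematocrit in complete medium. In vitro growth assay at six concentrations, in triplicate, in three independent experiments.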

Leishmania donovani = experiment: Antimicrobial activity against promastigotes of Leishmania donovani assessed as inhibition of cell proliferation after 72 hrs by alamar blue assay; type: functional, organism-based
How it was run: (§2)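 Promastigotes at 5 × 10^4 cells/well in DME-L medium with 10% heat-inactivated FBS, hemin, xanthine and penicillin-streptomycin. Exposed to 0.03 nM to 64 µM compound for 72 h at 26 °C. Alamar blue added, incubated 15 h, dye reduction read by fluorescence ex 530/em 590 nm.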

[1] = Cytotoxicity against mouse B16F0 cells after 3 days by MTT assay; type: functional, cell-based; conditions: B16F0, 72 h; how it was run: as §1
Leishmania mexicana = experiment: Antimicrobial activity against promastigotes of Leishmania mexicana assessed as inhibition of cell proliferation after 72 hrs by alamar blue assay; type: functional, organism-based; how it was run: as §2

## COc1cc2cc(C(=O)Nc3cc(N)c4ccccc4c3CCCl)[nH]c2c(OC)c1OC [CENTANAMYCIN]
Trypanosoma brucei
  pIC50: 8.72
L1210
  pIC50: 7.26
Nucleic Acid
  Activity: Dose-dependent effect
Plasmodium falciparum
  pIC50: 8.74
Leishmania donovani
  pIC50: 7.89
[1]
  pIC50: 7.57
Leishmania mexicana
  pIC50: 5.99

## COc1c(O)c2c(c3cc(C(=O)N4CCc5c4c(O)c(OC)c4[nH]c(C(=O)N6C[C@H]7C[C@@]78C6=CC(=O)c6[nH]cc(C)c68)cc54)[nH]c13)CCN2C(N)=O [(+)-CC-1065]
L1210
  pIC50: 10.52

## COc1cc2cc(C(=O)N3CC(CCl)c4c3cc(O)c3ccccc43)[nH]c2c(OC)c1OC (centres undefined)
[1]
  pIC50: 7.11
